Results as given in ChEMBL document CHEMBL5058577, “EUbOPEN Chemogenomics Library 2 (Multiplex)” (2022).

Test system: U2OS
Assay: Multiplex assay against U2OS
Type: toxicity, cell-based
Details: human
In short: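 Four dyes were applied at seeding to live cells: Hoechst33342, BioTracker Green Microtubule Cytoskeleton Dye, MitoTracker Red and Annexin V Alexa Fluor 680. Imaging after compound addition used a CQ1 microscope at 37°C and 5% CO2. CellPathfinder machine-learning gating then sorted cells into Hoechst high-intensity objects or normal cells, normal cells into healthy, pyknosed or fragmented nuclei, and pyknosed cells into mitotic or apoptotic, with tubulin, mitochondrial-mass and membrane-permeability phenotypes given as per cents of healthy-nucleus cells.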

[1] = 12 h, 1 µM, compound concentration 1 uM, replicate 1
[2] = 12 h, 1 µM, compound concentration 1 uM, replicate 2
[3] = 12 h, 10 µM, compound concentration 10 uM, replicate 1
[4] = 12 h, 10 µM, compound concentration 10 uM, replicate 2
[5] = 24 h, 1 µM, compound concentration 1 uM, replicate 1
[6] = 24 h, 1 µM, compound concentration 1 uM, replicate 2
[7] = 24 h, 10 µM, compound concentration 10 uM, replicate 1
[8] = 24 h, 10 µM, compound concentration 10 uM, replicate 2
[9] = 48 h, 1 µM, compound concentration 1 uM, replicate 1
[10] = 48 h, 1 µM, compound concentration 1 uM, replicate 2
[11] = 48 h, 10 µM, compound concentration 10 uM, replicate 1
[12] = 48 h, 10 µM, compound concentration 10 uM, replicate 2

## COc1c(C)cc(NC(=O)c2nn(Cc3ccc(F)cc3)c3c2CN(C(=O)c2ccc[nH]2)C[C@]3(C)C(N)=O)cc1C
[1]
  Population Apoptotic (%): 65%
  Population Fragmented Nuclei (%): 22%
  Population Healthy Nuclei (%): 65%
  Population Hoechst High Intensity Objects (%): 2%
  Population Membrane Permeable-Phenotype (%): 8%
  Population Mitochondria Different-Phenotype (%): 3%
  Population Mitotic Cells (%): 34%
  Population Normal (%): 97%
  Population Pyknosed Nuclei (%): 12%
  Population Tubulin-Different-Phenotype (%): 5%
  Total Cell Count: 247
[2]
  Population Apoptotic (%): 83%
  Population Fragmented Nuclei (%): 21%
  Population Healthy Nuclei (%): 72%
  Population Mitochondria Different-Phenotype (%): 12%
  Population Mitotic Cells (%): 16%
  Population Pyknosed Nuclei (%): 6%
  Population Tubulin-Different-Phenotype (%): 9%
  Total Cell Count: 102
[3]
  Population Apoptotic (%): 33%
  Population Fragmented Nuclei (%): 26%
  Population Healthy Nuclei (%): 43%
  Population Hoechst High Intensity Objects (%): 9%
  Population Membrane Permeable-Phenotype (%): 77%
  Population Mitochondria Different-Phenotype (%): 90%
  Population Mitotic Cells (%): 66%
  Population Normal (%): 90%
  Population Pyknosed Nuclei (%): 29%
  Population Tubulin-Different-Phenotype (%): 95%
  Total Cell Count: 223
[4]
  Population Apoptotic (%): 60%
  Population Fragmented Nuclei (%): 11%
  Population Healthy Nuclei (%): 66%
  Population Hoechst High Intensity Objects (%): 8%
  Population Membrane Permeable-Phenotype (%): 54%
  Population Mitochondria Different-Phenotype (%): 97%
  Population Mitotic Cells (%): 39%
  Population Normal (%): 91%
  Population Pyknosed Nuclei (%): 21%
  Population Tubulin-Different-Phenotype (%): 100%
  Total Cell Count: 119
[5]
  Population Apoptotic (%): 67%
  Population Fragmented Nuclei (%): 16%
  Population Healthy Nuclei (%): 71%
  Population Hoechst High Intensity Objects (%): 5%
  Population Membrane Permeable-Phenotype (%): 8%
  Population Mitochondria Different-Phenotype (%): 6%
  Population Mitotic Cells (%): 32%
  Population Normal (%): 94%
  Population Pyknosed Nuclei (%): 12%
  Population Tubulin-Different-Phenotype (%): 7%
  Total Cell Count: 265
[6]
  Population Apoptotic (%): 61%
  Population Fragmented Nuclei (%): 17%
  Population Healthy Nuclei (%): 70%
  Population Hoechst High Intensity Objects (%): 0%
  Population Membrane Permeable-Phenotype (%): 7%
  Population Mitochondria Different-Phenotype (%): 2%
  Population Mitotic Cells (%): 38%
  Population Normal (%): 99%
  Population Pyknosed Nuclei (%): 11%
  Population Tubulin-Different-Phenotype (%): 6%
  Total Cell Count: 111
[7]
  Population Apoptotic (%): 66%
  Population Fragmented Nuclei (%): 26%
  Population Healthy Nuclei (%): 41%
  Population Hoechst High Intensity Objects (%): 12%
  Population Membrane Permeable-Phenotype (%): 46%
  Population Mitochondria Different-Phenotype (%): 92%
  Population Mitotic Cells (%): 33%
  Population Normal (%): 87%
  Population Pyknosed Nuclei (%): 31%
  Population Tubulin-Different-Phenotype (%): 94%
  Total Cell Count: 216
[8]
  Population Apoptotic (%): 65%
  Population Fragmented Nuclei (%): 13%
  Population Healthy Nuclei (%): 53%
  Population Hoechst High Intensity Objects (%): 7%
  Population Membrane Permeable-Phenotype (%): 49%
  Population Mitochondria Different-Phenotype (%): 91%
  Population Mitotic Cells (%): 34%
  Population Normal (%): 92%
  Population Pyknosed Nuclei (%): 33%
  Population Tubulin-Different-Phenotype (%): 91%
  Total Cell Count: 123
[9]
  Population Apoptotic (%): 79%
  Population Fragmented Nuclei (%): 18%
  Population Healthy Nuclei (%): 68%
  Population Hoechst High Intensity Objects (%): 2%
  Population Membrane Permeable-Phenotype (%): 4%
  Population Mitochondria Different-Phenotype (%): 3%
  Population Mitotic Cells (%): 20%
  Population Normal (%): 97%
  Population Pyknosed Nuclei (%): 13%
  Population Tubulin-Different-Phenotype (%): 2%
  Total Cell Count: 365
[10]
  Population Apoptotic (%): 84%
  Population Fragmented Nuclei (%): 15%
  Population Healthy Nuclei (%): 70%
  Population Hoechst High Intensity Objects (%): 5%
  Population Membrane Permeable-Phenotype (%): 9%
  Population Mitochondria Different-Phenotype (%): 4%
  Population Mitotic Cells (%): 15%
  Population Normal (%): 94%
  Population Tubulin-Different-Phenotype (%): 5%
  Total Cell Count: 152
[11]
  Population Apoptotic (%): 84%
  Population Fragmented Nuclei (%): 31%
  Population Healthy Nuclei (%): 24%
  Population Hoechst High Intensity Objects (%): 17%
  Population Membrane Permeable-Phenotype (%): 69%
  Population Mitochondria Different-Phenotype (%): 85%
  Population Mitotic Cells (%): 15%
  Population Normal (%): 82%
  Population Pyknosed Nuclei (%): 44%
  Population Tubulin-Different-Phenotype (%): 90%
  Total Cell Count: 212
[12]
  Population Apoptotic (%): 87%
  Population Fragmented Nuclei (%): 22%
  Population Healthy Nuclei (%): 47%
  Population Hoechst High Intensity Objects (%): 9%
  Population Membrane Permeable-Phenotype (%): 50%
  Population Mitochondria Different-Phenotype (%): 81%
  Population Mitotic Cells (%): 12%
  Population Normal (%): 90%
  Population Pyknosed Nuclei (%): 29%
  Population Tubulin-Different-Phenotype (%): 80%
  Total Cell Count: 150
